Each structure is given as a SMILES string. Some results are limits rather than exact numbers.

The inhibition is the drop in the measured response relative to a control, in per cent.

Assay [1] concerns the target Calcium/calmodulin-dependent protein kinase kinase 2 (Homo sapiens) (UniProt Q96RR4). The experiment in a line: Inhibition of CaMKK2 Lys1 labeling site in human A-375 cells at 5 uM by KiNativ Profiling analysis relative to control. It is filed as cell-based. An outline of the steps: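 Live A375 melanoma cells were treated with compound at 5 or 0.5 μM. The cells were then lysed, and the lysates were labeled with a lysine-reactive ATP or ADP-biotin acyl probe (KiNativ). Inhibition is the compound's protection of each kinase labeling-site peptide from probe labeling, relative to untreated control.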

Assay [2] deals with Epidermal growth factor receptor (Homo sapiens) (UniProt P00533). The experiment in a line: Inhibition of EGFR ACT labeling site harbouring LLGAEEKEYHAEGGKVPIK in human A-375 cells at 5 uM by KiNativ Profiling analysis relative to control. The class given is cell-based. The method in brief: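 Live A375 melanoma cells were treated with compound at 0.5 or 5 μM, then lysed. Lysates were labeled with a lysine-reactive ATP or ADP-biotin probe. The read-out was protection of each kinase probe-labeling site from labeling, relative to control.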
Sequence of Epidermal growth factor receptor (Homo sapiens) (P00533 whole entry): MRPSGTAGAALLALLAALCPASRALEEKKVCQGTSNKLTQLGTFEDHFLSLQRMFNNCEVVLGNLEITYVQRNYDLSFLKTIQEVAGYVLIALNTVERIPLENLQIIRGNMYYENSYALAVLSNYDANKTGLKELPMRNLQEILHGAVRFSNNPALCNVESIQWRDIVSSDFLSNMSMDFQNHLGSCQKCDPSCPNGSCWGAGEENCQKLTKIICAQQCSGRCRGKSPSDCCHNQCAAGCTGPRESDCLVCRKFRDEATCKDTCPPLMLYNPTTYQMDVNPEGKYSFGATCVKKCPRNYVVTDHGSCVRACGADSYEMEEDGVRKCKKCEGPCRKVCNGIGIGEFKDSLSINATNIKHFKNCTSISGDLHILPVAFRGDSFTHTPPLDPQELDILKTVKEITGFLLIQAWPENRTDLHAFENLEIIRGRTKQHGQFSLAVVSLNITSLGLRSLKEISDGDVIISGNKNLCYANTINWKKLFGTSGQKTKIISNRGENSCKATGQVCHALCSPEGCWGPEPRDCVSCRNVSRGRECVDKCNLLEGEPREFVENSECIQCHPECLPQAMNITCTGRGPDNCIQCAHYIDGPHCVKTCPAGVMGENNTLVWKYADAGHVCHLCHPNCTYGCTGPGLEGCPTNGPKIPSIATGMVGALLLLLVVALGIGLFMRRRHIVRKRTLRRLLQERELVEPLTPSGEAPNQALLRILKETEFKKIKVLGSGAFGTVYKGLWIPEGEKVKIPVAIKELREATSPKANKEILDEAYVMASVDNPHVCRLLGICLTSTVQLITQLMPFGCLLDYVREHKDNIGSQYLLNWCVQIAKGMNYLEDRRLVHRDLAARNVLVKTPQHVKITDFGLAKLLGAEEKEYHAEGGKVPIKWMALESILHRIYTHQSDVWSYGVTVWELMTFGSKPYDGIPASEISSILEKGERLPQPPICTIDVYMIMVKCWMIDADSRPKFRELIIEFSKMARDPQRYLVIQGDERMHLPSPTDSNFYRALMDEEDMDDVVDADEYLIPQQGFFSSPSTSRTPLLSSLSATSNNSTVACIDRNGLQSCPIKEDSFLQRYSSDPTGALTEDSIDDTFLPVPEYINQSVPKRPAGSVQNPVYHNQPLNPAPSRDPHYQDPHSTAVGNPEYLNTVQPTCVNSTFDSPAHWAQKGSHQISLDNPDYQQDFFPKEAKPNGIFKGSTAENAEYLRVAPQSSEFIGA

Assay [3] concerns the target TRAF2 and NCK-interacting protein kinase (Homo sapiens) (UniProt Q9UKE5). In words: Inhibition of ZC2/TNIK Lys1 labeling site in human A-375 cells at 5 uM by KiNativ Profiling analysis relative to control. It is filed as cell-based.
Assay [4] deals with T1, Dual specificity mitogen-activated protein kinase kinase 3 (Homo sapiens) (UniProt P46734).
T1 sequence (whole entry): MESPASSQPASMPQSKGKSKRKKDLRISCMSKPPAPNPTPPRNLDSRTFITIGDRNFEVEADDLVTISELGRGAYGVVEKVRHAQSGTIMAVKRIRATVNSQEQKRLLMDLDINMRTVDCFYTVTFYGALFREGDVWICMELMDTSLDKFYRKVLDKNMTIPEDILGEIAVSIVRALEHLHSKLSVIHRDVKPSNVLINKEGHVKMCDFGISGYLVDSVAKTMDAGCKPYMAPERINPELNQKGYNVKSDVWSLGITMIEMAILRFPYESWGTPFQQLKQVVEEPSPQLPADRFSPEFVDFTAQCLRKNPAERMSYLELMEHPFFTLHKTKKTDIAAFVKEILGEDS
In words: Inhibition of MAP2K3 Lys2 labeling site in human A-375 cells at 5 uM by KiNativ Profiling analysis relative to control. The class given is cell-based.

For assay [5], the target named is 5'-AMP-activated protein kinase catalytic subunit alpha-1 (Homo sapiens) (UniProt Q13131). In words: Inhibition of AMPKa1 ATP Loop labeling site in human A-375 cells at 0.05 uM by KiNativ Profiling analysis relative to control. The class given is cell-based.
Sequence of 5'-AMP-activated protein kinase catalytic subunit alpha-1 (Homo sapiens) (Q13131 whole entry, looked up): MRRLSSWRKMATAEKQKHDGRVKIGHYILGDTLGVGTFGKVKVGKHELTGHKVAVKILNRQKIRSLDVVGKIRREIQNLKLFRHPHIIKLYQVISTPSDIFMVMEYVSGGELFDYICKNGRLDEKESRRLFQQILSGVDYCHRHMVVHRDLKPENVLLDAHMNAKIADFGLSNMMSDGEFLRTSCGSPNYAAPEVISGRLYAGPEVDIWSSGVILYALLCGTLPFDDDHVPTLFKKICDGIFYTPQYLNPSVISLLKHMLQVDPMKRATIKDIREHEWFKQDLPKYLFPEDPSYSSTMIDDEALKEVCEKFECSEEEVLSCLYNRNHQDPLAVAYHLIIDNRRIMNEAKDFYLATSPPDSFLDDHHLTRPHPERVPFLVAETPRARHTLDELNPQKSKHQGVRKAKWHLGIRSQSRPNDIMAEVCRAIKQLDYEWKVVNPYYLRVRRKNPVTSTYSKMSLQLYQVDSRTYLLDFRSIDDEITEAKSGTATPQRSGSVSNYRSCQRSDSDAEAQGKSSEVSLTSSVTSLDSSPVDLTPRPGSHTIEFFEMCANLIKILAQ
Assay [6] addresses T2, Serine/threonine-protein kinase TAO1 (Homo sapiens) (UniProt Q7L7X3).
T2 sequence (whole entry): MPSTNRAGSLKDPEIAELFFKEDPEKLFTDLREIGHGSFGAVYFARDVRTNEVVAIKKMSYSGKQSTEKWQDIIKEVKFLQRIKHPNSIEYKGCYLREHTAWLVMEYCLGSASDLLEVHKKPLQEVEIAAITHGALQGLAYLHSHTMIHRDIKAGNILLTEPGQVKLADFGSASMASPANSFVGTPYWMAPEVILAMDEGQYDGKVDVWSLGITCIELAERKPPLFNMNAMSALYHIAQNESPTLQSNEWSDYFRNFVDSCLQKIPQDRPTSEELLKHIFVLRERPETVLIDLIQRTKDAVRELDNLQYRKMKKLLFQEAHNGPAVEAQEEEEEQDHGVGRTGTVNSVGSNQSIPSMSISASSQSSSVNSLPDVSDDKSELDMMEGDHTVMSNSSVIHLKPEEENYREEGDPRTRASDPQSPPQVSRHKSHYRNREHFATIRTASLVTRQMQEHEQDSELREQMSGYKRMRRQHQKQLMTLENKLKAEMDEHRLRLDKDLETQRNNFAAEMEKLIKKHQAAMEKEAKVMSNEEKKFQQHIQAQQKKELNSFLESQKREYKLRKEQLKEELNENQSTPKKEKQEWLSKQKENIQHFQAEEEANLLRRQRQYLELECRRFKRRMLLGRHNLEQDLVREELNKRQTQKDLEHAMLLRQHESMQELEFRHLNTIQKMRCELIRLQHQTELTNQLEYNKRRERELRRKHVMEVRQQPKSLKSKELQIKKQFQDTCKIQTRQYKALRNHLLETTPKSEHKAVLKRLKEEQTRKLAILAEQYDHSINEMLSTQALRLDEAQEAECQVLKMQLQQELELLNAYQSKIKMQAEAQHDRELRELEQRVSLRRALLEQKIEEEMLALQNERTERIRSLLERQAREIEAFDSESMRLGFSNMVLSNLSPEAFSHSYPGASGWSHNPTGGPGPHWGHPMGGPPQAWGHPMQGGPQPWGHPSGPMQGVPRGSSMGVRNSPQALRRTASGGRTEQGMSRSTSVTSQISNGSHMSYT
The experiment in a line: Inhibition of TAO1 Lys2 labeling site in human A-375 cells at 0.5 uM by KiNativ Profiling analysis relative to control. The class given is cell-based.

For assay [7], the target named is T3, Ephrin type-B receptor 4 (Homo sapiens) (UniProt P54760).
T3 sequence (whole entry): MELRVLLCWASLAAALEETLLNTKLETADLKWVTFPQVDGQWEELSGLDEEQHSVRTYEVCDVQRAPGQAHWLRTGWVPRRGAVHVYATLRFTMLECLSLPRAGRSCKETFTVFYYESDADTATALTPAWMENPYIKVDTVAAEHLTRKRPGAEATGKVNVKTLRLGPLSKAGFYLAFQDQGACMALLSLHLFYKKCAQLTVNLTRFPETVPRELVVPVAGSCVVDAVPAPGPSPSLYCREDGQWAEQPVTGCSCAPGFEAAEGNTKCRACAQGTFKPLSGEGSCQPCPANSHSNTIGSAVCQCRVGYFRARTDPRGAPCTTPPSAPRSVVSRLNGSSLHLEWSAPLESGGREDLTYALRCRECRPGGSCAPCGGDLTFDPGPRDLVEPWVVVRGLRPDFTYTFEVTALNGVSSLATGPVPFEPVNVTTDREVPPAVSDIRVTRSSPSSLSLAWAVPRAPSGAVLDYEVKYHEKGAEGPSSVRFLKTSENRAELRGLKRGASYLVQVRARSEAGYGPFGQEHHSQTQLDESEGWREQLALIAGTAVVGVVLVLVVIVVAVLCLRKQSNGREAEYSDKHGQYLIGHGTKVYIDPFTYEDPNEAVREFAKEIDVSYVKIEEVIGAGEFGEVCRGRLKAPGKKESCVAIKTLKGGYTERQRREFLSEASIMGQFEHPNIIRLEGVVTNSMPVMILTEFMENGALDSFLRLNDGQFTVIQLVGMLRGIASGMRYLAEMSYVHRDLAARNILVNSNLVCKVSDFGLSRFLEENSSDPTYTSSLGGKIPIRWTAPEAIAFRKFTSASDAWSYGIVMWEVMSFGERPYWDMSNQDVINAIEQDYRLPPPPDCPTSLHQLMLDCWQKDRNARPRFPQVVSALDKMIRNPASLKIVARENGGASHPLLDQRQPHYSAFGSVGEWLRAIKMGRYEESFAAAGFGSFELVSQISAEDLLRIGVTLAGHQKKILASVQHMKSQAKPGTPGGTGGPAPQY
In words: Inhibition of EphB4 ACT labeling site in human Huh-7 cell lysate at 1 uM by KiNativ Profiling analysis relative to control. It is filed as subcellular.

Sequence of Calcium/calmodulin-dependent protein kinase kinase 2 (Homo sapiens) (Q96RR4 2-588 limits assumed): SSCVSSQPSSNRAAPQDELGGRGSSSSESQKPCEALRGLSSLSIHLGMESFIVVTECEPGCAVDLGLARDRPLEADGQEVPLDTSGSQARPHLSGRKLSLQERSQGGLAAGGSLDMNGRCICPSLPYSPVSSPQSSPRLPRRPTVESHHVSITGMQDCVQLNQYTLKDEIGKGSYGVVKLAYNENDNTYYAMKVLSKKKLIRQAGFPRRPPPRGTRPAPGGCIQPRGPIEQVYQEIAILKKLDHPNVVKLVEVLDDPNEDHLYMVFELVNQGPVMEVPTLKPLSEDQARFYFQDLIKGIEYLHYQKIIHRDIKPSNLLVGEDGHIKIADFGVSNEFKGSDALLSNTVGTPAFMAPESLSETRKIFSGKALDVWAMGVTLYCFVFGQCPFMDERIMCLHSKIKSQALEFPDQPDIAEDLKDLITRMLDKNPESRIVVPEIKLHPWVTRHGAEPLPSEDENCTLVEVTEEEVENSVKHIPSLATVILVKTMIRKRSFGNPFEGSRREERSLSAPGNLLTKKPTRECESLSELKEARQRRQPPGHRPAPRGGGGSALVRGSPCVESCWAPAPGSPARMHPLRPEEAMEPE
Sequence of TRAF2 and NCK-interacting protein kinase (Homo sapiens) (Q9UKE5 whole entry, looked up): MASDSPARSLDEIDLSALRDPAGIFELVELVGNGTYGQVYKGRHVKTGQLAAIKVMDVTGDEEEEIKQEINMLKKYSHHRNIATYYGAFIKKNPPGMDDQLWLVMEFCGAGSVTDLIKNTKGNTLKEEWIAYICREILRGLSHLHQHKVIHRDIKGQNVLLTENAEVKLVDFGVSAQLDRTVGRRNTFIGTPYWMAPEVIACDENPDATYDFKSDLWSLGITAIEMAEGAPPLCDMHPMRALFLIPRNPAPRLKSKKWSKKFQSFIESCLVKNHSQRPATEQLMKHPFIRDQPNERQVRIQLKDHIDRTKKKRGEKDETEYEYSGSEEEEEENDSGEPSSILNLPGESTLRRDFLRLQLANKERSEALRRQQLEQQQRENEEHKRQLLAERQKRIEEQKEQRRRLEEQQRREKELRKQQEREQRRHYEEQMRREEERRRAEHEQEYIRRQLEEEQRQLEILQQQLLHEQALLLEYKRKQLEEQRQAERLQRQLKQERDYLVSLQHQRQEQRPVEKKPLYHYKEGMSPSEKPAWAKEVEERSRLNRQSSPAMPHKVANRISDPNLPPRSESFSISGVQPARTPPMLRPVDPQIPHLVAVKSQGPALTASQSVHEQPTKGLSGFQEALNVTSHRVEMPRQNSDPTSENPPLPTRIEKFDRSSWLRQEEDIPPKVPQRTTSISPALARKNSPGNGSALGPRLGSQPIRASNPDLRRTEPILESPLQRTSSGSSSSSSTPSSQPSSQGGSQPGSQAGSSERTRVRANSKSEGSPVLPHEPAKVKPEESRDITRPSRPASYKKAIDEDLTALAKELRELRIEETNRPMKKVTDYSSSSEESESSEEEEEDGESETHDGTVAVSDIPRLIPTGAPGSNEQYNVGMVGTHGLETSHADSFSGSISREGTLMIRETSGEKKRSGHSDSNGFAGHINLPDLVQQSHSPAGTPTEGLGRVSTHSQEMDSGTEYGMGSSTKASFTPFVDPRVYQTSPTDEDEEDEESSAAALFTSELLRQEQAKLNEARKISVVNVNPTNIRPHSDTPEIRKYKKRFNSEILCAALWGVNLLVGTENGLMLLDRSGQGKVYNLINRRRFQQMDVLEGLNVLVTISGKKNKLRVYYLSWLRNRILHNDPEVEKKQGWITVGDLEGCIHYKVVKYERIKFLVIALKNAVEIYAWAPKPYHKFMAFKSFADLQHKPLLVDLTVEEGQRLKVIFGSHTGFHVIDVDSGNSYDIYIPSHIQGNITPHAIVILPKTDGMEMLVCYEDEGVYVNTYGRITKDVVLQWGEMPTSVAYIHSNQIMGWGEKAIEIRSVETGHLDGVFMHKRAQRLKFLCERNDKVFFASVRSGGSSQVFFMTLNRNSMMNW

`CCN1CCN(Cc2ccc(NC(=O)c3ccc(C)c(/C=C/c4cnc5[nH]ccc5c4OC)c3)cc2C(F)(F)F)CC1`: the inhibition in assay [1] is 14.4%; in assay [2], -7.4%; in assay [3] it was over 95%; in assay [4], -6.9%; in assay [5], -8.8%; in assay [6] it was 6.6%.

As to `CNc1cc(Oc2cc(C(=O)Nc3cc(-n4cnc(C)c4)cc(C(F)(F)F)c3)ccc2C)ncn1`, the inhibition in assay [7] turned out to be 1.2%.

Take `CCN1CCN(Cc2ccc(NC(=O)c3ccc(C)c(Oc4ccnc5[nH]ccc45)c3)cc2C(F)(F)F)CC1`: the inhibition in assay [1] was 33.2%; in assay [2], 0.7%; in assay [3], over 95%; in assay [4], -5.7%; in assay [5] it was -4.4%; in assay [6] it was -5.6%.

Take `CNc1cc(Oc2cc(C(=O)Nc3cc(N4CCN(C)CC4)cc(C(F)(F)F)c3)ccc2C)ncn1`: the inhibition in assay [7] was 0.2%.

The values above are taken from ChEMBL document CHEMBL5696442, “Discovery of type II inhibitors of TGFβ-activated kinase 1 (TAK1) and mitogen-activated protein kinase kinase kinase kinase 2 (MAP4K2)” (J Med Chem, 2015).
